Source: ChEMBL document CHEMBL4007444, “Development of New Benzenesulfonamides As Potent and Selective Nav1.7 Inhibitors for the Treatment of Pain” (J Med Chem, 2017)
The source made the active and inactive calls. The rule behind the calls is not given here.

Experiments:
[1] = molecular target: Sodium channel protein type 5 subunit alpha (Homo sapiens, UniProt Q14524); experiment: Inhibition of recombinant human Nav1.5 expressed in HEK293 cells assessed as reduction in peak inward current at -50 mV holding potential measured after 600 secs by IonWorks Barracuda patch-clamp assay; format: cell-based
In short: (§1)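 HEK293 cells expressing the channel, measured by population patch clamp on IonWorks Barracuda. External solution (mM): 137 NaCl, 4 KCl, 1 MgCl2, 1.8 CaCl2, 10 HEPES, 10 glucose, pH 7.4. Internal: K-gluconate/KCl, pH 7.2. Compound incubated 600 s between pre- and post-compound reads. Nav1.7: held at -60 mV, 300 ms at -100 mV, then 20 ms test pulse to -20 mV. Nav1.5: held at -40/-50 mV, 300 ms at -100 mV, then step to -10 mV to inactivate.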

[2] = molecular target: T1, Sodium channel protein type 9 subunit alpha (Homo sapiens, UniProt Q15858); experiment: Inhibition of recombinant human Nav1.7 expressed in HEK293 cells assessed as reduction in peak inward current at -60 mV holding potential measured after 600 secs by IonWorks Barracuda patch-clamp assay; format: cell-based
In short: as §1, with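 “Barracuda.” for “Barracuda. External solution (mM): 137 NaCl, 4 KCl, 1 MgCl2, 1.8 CaCl2, 10 HEPES, 10 glucose, pH 7.4.”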

Cytochrome P450 3A4 = Cytochrome P450 3A4 (Homo sapiens, UniProt P08684); experiment: Inhibition of human CYP3A4 assessed as inhibition of dealkylation
[3] = molecular target: T2, Sodium channel protein type 9 subunit alpha (Mus musculus, UniProt Q62205); experiment: Inhibition of recombinant mouse Nav1.7 expressed in HEK293 cells assessed as reduction in peak inward current at -70 mV holding potential measured after 600 secs by manual patch clamp electrophysiology assay; format: cell-based
In short: (§2)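 Whole-cell manual patch clamp of HEK293 cells stably expressing recombinant Nav1.7, holding potential -70 mV (partially inactivated state). Pipette solution (mM): 50 CsCl, 90 CsF, 10 NaF, 2 MgCl2, 10 EGTA, 10 HEPES, pH 7.2; electrode resistance 1-4 MOhm. Percent inhibition of peak inward current; IC50 from a Hill fit to the averaged data; mean ± SEM.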

[4] = Apparent permeability of the compound at pH 7.4 by PAMPA assay; format: physicochemical
[5] = Drug uptake in CD-1 mouse DRG neurons at 30 mg/kg, po measured 75 mins post dosage; format: ADME, organism-based, DRG neuron; settings: read-out: Drug uptake
[6] = Apparent permeability of the compound at pH 5.5 by PAMPA assay; format: physicochemical
[7] = Plasma concentration in CD-1 mouse at 30 mg/kg, po measured 75 mins post dosage; format: ADME, organism-based
[8] = Fraction unbound in CD-1 mouse plasma; format: ADME, cell-free
Mus musculus [9] = experiment: Antinociceptive activity in CD-1 mouse assessed as reduction in formalin-stimulated paw flinching at 30 mg/kg, po administered 30 mins prior to formalin challenge measured up to 45 mins; format: functional, organism-based
In short: (§3)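 Male CD1 mice, oral dosing (10 mL/kg) of compound or vehicle before formalin; 20 μL of 5% formalin (w/v in saline) injected SC into the dorsal right hind paw, which carried a glued metal band, after 60 min acclimation in an individual chamber. Flinching counted automatically for 45 min: phase I is the first 5 min, phase II is 15-45 min. Mean ± SEM, n=10-14/group, ANOVA with Dunnett's test.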

Plasma [10] = experiment: Free plasma concentration in CD-1 mouse at 30 mg/kg, po measured 75 mins post dosage; format: ADME, organism-based; settings: in vivo, 1.25 h
[11] = molecular target: T1, Sodium channel protein type 9 subunit alpha; experiment: Inhibition of recombinant human Nav1.7 expressed in HEK293 cells assessed as reduction in peak inward current at -70 mV holding potential measured after 600 secs by manual patch clamp electrophysiology assay; format: cell-based
In short: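 Whole-cell manual patch clamp of HEK293 cells stably expressing recombinant human Nav1.7, held at -70 mV (partially inactivated state). The pipette solution (mM) was 50 CsCl, 90 CsF, 10 NaF, 2 MgCl₂, 10 EGTA and 10 HEPES, pH 7.2, with electrodes of 1-4 MOhm. Percent inhibition of peak inward current was calculated, and IC50 came from a Hill fit to averaged percent inhibition (mean ± S.E.M.).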

Mus musculus [12] = experiment: Antinociceptive activity in CD-1 mouse assessed as reduction in formalin-stimulated paw flinching at 60 mg/kg, po administered 30 mins prior to formalin challenge measured up to 45 mins; format: functional, organism-based; in short: as §3
Mus musculus [13] = experiment: Antinociceptive activity in CD-1 mouse assessed as reduction in formalin-stimulated paw flinching at 60 mg/kg, po administered 30 mins prior to formalin challenge measured up to 5 mins; format: functional, organism-based; in short: as §3
Plasma [14] = experiment: Free plasma concentration in CD-1 mouse at 60 mg/kg, po measured 60 mins post dosage; settings: in vivo, 1 h
Plasma [15] = experiment: Free plasma concentration in CD-1 mouse at 100 mg/kg, po measured 60 mins post dosage; settings: in vivo, 1 h
[16] = molecular target: T2, Sodium channel protein type 9 subunit alpha; experiment: Inhibition of Nav1.7 in C57BL/6 mouse DRG neurons assessed as reduction in native TTX-S current amplitude by manual patch clamp electrophysiology assay
Mus musculus [17] = experiment: Antinociceptive activity in CD-1 mouse assessed as reduction in formalin-stimulated paw flinching at 100 mg/kg, po administered prior to formalin challenge measured up to 5 mins
Mus musculus [18] = experiment: Antinociceptive activity in CD-1 mouse assessed as reduction in formalin-stimulated paw flinching at 100 mg/kg, po administered 30 mins prior to formalin challenge measured up to 45 mins; format: functional, organism-based; in short: as §3
[19] = molecular target: T1, Sodium channel protein type 9 subunit alpha; experiment: Inhibition of recombinant human Nav1.7 expressed in HEK293 cells assessed as reduction in peak inward current at -120 mV holding potential by manual whole-cell patch-clamp assay
[20] = molecular target: Sodium channel protein type 9 subunit alpha (Rattus norvegicus, UniProt O08562); experiment: Inhibition of rat Nav1.7 assessed as reduction in peak inward current at -70 mV holding potential measured after 600 secs by manual patch clamp electrophysiology assay; in short: as §2

Sequence of Sodium channel protein type 5 subunit alpha (Q14524 whole entry): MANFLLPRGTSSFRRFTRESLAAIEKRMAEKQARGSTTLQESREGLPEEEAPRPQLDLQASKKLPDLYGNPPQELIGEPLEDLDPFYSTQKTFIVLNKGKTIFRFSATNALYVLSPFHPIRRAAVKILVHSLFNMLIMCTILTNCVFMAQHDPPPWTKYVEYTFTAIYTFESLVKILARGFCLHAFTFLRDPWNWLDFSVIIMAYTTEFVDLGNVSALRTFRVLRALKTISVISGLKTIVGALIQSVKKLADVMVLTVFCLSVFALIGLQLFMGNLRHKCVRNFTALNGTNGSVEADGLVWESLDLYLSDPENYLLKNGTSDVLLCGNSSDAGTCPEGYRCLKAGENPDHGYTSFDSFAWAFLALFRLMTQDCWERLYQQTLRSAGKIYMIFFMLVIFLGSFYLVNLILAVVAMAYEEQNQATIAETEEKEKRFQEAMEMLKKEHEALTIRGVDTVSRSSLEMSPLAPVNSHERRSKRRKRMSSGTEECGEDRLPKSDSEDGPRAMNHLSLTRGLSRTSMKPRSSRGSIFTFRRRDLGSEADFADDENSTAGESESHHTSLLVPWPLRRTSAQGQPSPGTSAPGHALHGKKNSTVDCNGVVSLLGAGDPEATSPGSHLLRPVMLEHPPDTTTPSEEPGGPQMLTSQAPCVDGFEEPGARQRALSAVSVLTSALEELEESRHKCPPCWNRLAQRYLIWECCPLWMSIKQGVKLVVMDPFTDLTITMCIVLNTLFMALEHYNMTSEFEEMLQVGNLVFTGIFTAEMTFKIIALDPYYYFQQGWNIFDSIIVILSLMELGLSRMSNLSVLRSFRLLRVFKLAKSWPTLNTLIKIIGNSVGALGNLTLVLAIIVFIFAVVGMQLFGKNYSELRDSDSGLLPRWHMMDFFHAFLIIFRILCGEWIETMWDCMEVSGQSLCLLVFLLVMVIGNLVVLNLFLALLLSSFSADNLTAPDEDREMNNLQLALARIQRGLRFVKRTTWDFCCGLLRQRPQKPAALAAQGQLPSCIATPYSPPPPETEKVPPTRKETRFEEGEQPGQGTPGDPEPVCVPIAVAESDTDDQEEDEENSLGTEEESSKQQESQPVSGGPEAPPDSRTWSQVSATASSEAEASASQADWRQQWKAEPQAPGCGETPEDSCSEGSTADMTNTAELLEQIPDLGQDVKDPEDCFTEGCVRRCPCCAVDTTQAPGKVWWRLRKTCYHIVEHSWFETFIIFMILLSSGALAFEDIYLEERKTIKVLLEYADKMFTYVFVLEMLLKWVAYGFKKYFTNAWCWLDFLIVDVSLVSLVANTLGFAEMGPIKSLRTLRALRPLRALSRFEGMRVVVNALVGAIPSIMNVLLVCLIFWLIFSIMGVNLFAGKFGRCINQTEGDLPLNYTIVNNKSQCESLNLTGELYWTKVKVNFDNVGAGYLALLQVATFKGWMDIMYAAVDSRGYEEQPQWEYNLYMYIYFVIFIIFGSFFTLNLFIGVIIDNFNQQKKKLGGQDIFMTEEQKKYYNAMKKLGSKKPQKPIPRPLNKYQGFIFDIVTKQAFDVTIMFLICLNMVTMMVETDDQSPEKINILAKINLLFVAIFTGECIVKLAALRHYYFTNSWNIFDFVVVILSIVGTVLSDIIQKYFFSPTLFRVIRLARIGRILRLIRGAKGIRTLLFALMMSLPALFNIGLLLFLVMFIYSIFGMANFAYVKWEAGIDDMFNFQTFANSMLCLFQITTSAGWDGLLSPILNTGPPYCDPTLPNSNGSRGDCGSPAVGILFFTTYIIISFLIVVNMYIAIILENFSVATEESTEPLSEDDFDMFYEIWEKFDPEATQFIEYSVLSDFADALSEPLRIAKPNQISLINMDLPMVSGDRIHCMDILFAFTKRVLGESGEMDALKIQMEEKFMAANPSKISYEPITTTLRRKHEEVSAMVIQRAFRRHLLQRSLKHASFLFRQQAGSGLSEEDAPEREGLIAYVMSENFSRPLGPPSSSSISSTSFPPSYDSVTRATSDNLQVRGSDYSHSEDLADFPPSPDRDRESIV
T2 sequence (Q62205 whole entry): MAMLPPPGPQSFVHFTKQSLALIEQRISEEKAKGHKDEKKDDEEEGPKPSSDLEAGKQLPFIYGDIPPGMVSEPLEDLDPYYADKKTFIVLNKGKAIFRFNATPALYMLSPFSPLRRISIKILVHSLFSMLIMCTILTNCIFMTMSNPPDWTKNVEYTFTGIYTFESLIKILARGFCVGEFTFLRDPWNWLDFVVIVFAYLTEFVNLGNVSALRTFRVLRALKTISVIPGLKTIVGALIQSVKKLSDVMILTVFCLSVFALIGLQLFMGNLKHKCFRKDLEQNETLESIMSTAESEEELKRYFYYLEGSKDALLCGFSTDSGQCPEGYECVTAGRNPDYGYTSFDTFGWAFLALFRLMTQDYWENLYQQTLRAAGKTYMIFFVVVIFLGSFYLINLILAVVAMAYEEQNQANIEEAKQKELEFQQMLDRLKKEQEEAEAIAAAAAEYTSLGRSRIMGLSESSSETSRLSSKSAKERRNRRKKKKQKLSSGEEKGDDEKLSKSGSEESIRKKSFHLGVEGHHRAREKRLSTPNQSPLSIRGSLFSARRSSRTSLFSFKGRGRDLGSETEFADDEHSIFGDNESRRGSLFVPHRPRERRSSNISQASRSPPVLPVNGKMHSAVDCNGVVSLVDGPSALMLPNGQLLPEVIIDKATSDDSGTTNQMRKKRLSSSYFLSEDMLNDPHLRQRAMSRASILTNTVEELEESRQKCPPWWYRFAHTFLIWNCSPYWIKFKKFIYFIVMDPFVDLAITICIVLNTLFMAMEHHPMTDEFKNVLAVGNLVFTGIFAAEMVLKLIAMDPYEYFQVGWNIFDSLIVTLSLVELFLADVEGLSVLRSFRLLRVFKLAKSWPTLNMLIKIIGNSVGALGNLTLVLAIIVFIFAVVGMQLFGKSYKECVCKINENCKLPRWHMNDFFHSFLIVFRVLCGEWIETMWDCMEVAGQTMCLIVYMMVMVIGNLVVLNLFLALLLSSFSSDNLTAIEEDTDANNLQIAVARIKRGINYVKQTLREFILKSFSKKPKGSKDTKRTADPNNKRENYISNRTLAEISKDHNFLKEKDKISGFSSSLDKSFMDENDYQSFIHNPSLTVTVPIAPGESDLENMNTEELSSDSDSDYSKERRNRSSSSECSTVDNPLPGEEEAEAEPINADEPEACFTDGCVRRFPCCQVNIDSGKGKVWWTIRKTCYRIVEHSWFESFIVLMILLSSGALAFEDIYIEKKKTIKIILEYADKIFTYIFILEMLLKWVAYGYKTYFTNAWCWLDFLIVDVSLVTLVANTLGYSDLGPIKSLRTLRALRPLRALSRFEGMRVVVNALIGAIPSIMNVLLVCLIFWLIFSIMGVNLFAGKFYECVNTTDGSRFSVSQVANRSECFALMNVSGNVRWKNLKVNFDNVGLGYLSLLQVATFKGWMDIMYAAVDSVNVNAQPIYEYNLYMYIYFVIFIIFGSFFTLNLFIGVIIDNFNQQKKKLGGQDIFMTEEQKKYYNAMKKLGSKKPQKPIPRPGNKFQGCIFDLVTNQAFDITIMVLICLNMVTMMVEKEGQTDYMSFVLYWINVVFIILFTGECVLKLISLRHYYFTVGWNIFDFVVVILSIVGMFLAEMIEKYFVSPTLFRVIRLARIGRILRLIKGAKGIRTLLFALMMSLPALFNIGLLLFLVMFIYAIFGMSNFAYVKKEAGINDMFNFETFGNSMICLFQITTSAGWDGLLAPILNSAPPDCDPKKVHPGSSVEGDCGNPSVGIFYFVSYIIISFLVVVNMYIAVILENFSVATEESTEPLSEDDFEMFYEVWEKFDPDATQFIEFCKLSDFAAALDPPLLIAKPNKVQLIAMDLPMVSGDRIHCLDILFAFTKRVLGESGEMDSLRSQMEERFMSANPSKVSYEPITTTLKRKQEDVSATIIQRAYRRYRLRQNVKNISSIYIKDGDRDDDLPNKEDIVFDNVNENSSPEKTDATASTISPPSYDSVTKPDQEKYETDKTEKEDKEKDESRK
Sequence of Cytochrome P450 3A4 (P08684 whole entry): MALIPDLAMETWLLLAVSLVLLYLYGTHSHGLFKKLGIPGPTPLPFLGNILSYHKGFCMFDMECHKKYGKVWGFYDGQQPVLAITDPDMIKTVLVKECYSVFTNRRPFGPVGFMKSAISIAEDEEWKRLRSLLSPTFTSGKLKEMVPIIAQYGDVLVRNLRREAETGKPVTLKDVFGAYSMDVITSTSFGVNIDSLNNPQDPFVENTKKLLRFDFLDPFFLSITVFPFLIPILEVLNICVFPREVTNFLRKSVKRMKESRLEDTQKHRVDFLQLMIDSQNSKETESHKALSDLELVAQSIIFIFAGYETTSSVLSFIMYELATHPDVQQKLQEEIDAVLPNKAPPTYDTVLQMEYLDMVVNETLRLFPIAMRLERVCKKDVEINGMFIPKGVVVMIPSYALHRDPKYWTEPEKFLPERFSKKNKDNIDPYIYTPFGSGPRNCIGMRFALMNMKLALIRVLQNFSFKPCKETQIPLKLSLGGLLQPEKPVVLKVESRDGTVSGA

Row | IC50 [2] [µM] | SMILES | IC50 [1] [µM] | also measured
1 |  | O=S(=O)(Nc1nccs1)c1cc(Cl)c(NCCC2CNC2)cc1F | > 30 | 
2 | 0.002 | O=S(=O)(Nc1ncns1)c1cc(F)c(OC[C@@H]2CNCC[C@H]2c2ccc(Cl)cc2)cc1F |  | 
3 | 0.069 | O=S(=O)(Nc1nccs1)c1cc(Cl)c(NCC2CNCCO2)cc1F (racemic) | > 30 | IC50 (Cytochrome P450 3A4): 20 µM
4 |  | CN1CCC(CCNc2cc(F)c(S(=O)(=O)Nc3nccs3)cc2Cl)CC1 | > 30 | 
5 |  | O=S(=O)(Nc1nccs1)c1cc(Cl)c(NCC2(CN3CCCC3)CC2)cc1F | 5.1 | IC50 [3]: 0.051 µM; Papp [4]: 949 nm/s; concentration at 1.25 h [5]: 1.5 µM; Papp [6]: 47 nm/s; concentration at 1.25 h [7]: 1.2 µM; fraction unbound [8]: 0.2; Activity (Mus musculus [9]): Active; IC50 (Cytochrome P450 3A4): 20 µM; Cp(f) (Plasma [10]): 0.24 µM; IC50 [11]: 0.012 µM
6 |  | N[C@H]1CC[C@@](CCOc2cc(F)c(S(=O)(=O)Nc3ncns3)cc2F)(c2ccc(Cl)cc2)CC1 | > 30 | 
7 | 0.057 | O=S(=O)(Nc1nccs1)c1cc(Cl)c(NC[C@@H]2CCCNC2)cc1F |  | IC50 (Cytochrome P450 3A4): 20 µM
8 |  | O=S(=O)(Nc1nccs1)c1cc(Cl)c(NCC23CCCN2CCC3)cc1F |  | Activity (Mus musculus [12]): Active; Activity (Mus musculus [13]): inactive; Cp(f) (Plasma [14]): 1.27 µM
9 |  | N[C@H]1CC[C@@H](CCNc2cc(F)c(S(=O)(=O)Nc3nccs3)cc2Cl)CC1 | 4.9 | 
10 | 0.264 | CN1CCCC(CNc2cc(F)c(S(=O)(=O)Nc3nccs3)cc2Cl)C1 (racemic) | > 30 | 
11 |  | N[C@H]1CC[C@@](CCOc2cc(F)c(S(=O)(=O)Nc3ncns3)cc2Cl)(c2ccccc2)CC1 | > 30 | 
12 | 0.383 | C[C@]1(CCOc2cc(F)c(S(=O)(=O)Nc3ncns3)cc2F)CC[C@H](N)CC1 | > 30 | 
13 |  | O=S(=O)(Nc1nccs1)c1cc(Cl)c(NCCC2CCNCC2)cc1F | > 30 | 
14 |  | N[C@H]1CC[C@](CCNc2cc(F)c(S(=O)(=O)Nc3nccs3)cc2Cl)(c2ccccc2)CC1 | > 30 | IC50 (Cytochrome P450 3A4): 6.7 µM
15 | 0.015 | N[C@H]1CC[C@](CCOc2cc(F)c(S(=O)(=O)Nc3ncns3)cc2F)(c2ccccc2)CC1 | > 30 | 
16 | 0.339 | O=S(=O)(Nc1nccs1)c1cc(Cl)c(NCC2CNC2)cc1F | > 30 | 
17 |  | N[C@H]1CC[C@@H](CNc2cc(F)c(S(=O)(=O)Nc3ncns3)cc2Cl)CC1 | 2.6 | IC50 (Cytochrome P450 3A4): 2.3 µM
18 | 0.006 | N[C@H]1CC[C@@H](CNc2cc(F)c(S(=O)(=O)Nc3nccs3)cc2Cl)CC1 | 1.9 | IC50 [3]: 0.0075 µM; Cp(f) (Plasma [15]): 0.32 µM; IC50 [16]: 0.006 µM; Activity (Mus musculus [17]): inactive; fraction unbound [8]: 0.08; Activity (Mus musculus [18]): inactive; IC50 [19]: 9.4 µM; IC50 [20]: 0.0123 µM; IC50 [11]: 0.004 µM
19 | 0.027 | CN1C(C)(C)CC(Nc2cc(F)c(S(=O)(=O)Nc3nccs3)cc2Cl)CC1(C)C | > 30 | IC50 [3]: 0.03 µM; Papp [4]: 241 nm/s; concentration at 1.25 h [5]: 1.5 µM; Papp [6]: 23 nm/s; concentration at 1.25 h [7]: 1.1 µM; fraction unbound [8]: 0.23; IC50 (Cytochrome P450 3A4): 20 µM; Cp(f) (Plasma [10]): 0.28 µM; IC50 [11]: 0.017 µM

Row | IC50 [2] [µM] | SMILES | IC50 [1] [µM] | also measured
20 | 0.207 | O=S(=O)(Nc1nccs1)c1cc(Cl)c(NC[C@@H]2CCCN(O)C2)cc1F |  | 
21 |  | N[C@H]1CC[C@](CCOc2cc(F)c(S(=O)(=O)Nc3ncns3)cc2Cl)(c2ccccc2)CC1 | > 30 | 
22 | 0.014 | O=S(=O)(Nc1nccs1)c1cc(Cl)c(NCCC2CCNC2)cc1F (racemic) | > 30 | 
23 | 0.049 | O=S(=O)(Nc1nccs1)c1cc(Cl)c(NC[C@H]2CCCNC2)cc1F | > 30 | IC50 (Cytochrome P450 3A4): 20 µM
24 | 0.015 | O=S(=O)(Nc1ncns1)c1cc(Cl)c(NCCC2CCCCN2)cc1F (racemic) |  | 
25 |  | N[C@H]1CC[C@@](CCNc2cc(F)c(S(=O)(=O)Nc3nccs3)cc2Cl)(c2ccccc2)CC1 | > 30 | IC50 (Cytochrome P450 3A4): 9.8 µM
26 | 0.186 | O=S(=O)(Nc1nccs1)c1cc(Cl)c(NC[C@H]2CCCN(O)C2)cc1F |  | 
27 | 0.078 | C[C@]1(CCOc2cc(F)c(S(=O)(=O)Nc3ncns3)cc2F)CC[C@@H](N)CC1 | > 30 | 
28 |  | O=S(=O)(Nc1ncns1)c1cc(F)c(OCC[C@]2(c3ccccc3)CC[C@H](NC3CC3)CC2)cc1F | > 30 | 
29 |  | CN[C@H]1CC[C@@](CCOc2cc(F)c(S(=O)(=O)Nc3ncns3)cc2F)(c2ccccc2)CC1 | > 30 | 
30 | 0.324 | CC(=O)N1CCCC(CNc2cc(F)c(S(=O)(=O)Nc3nccs3)cc2Cl)C1 (racemic) | > 30 | 
31 | 0.078 | O=S(=O)(Nc1ncns1)c1cc(F)c(OCCC2(c3ccc(Cl)cc3)CCNCC2)cc1F |  | 
32 | 0.473 | N[C@H]1CC[C@@](CCOc2cc(F)c(S(=O)(=O)Nc3ncns3)cc2F)(c2ccccc2)CC1 | > 30 | 
33 | 0.9 | O=S(=O)(Nc1ncns1)c1cc(F)c(OCC2(c3ccc(Cl)cc3)CCNCC2)cc1F |  | 
34 |  | CN[C@H]1CC[C@](CCOc2cc(F)c(S(=O)(=O)Nc3ncns3)cc2F)(c2ccccc2)CC1 | > 30 | 
35 |  | O=S(=O)(Nc1ncns1)c1cc(F)c(OCC[C@]2(c3ccccc3)CC[C@@H](NC3CC3)CC2)cc1F | > 30 | 
36 |  | N[C@H]1CC[C@H](CNc2cc(F)c(S(=O)(=O)Nc3nccs3)cc2Cl)CC1 | > 30 | 
37 |  | N[C@H]1CC[C@](CCOc2cc(F)c(S(=O)(=O)Nc3ncns3)cc2F)(c2ccc(Cl)cc2)CC1 | > 30 | 
